Experiments:
[1] = target: T1, Serotonin 2 (5-HT2) receptor (Rattus norvegicus) (UniProt P30994+P08909+P14842); assay: In vivo inhibitory activity of 10 mg/kg compound in rats against elevation of BP caused by 5-HT (300 ug/kg, iv) through 5-hydroxytryptamine 2 receptor 1 hr after oral administration; format: functional, organism-based; set-up: dose 10 mg/kg
Summary of the method: (§1)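 Male SD rats anesthetized with urethane (1 g/kg ip) plus alpha-chloralose (80 mg/kg ip). Carotid arterial catheter to a pressure transducer, venous catheter for injection. After oral drug or vehicle, 5-HT 300 μg/kg iv. The pressor phase following the brief hypotensive phase was measured and expressed as % inhibition, mean ± SEM.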

[2] = target: T2, Adrenergic receptor alpha-1 (Rattus norvegicus, UniProt P15823+P23944+P43140); assay: In vitro antagonistic activity tested against the contraction induced by phenylephrine through Alpha-1 adrenergic receptor in rat thoracic aortic strips; format: functional
T2 sequence (P15823 whole entry): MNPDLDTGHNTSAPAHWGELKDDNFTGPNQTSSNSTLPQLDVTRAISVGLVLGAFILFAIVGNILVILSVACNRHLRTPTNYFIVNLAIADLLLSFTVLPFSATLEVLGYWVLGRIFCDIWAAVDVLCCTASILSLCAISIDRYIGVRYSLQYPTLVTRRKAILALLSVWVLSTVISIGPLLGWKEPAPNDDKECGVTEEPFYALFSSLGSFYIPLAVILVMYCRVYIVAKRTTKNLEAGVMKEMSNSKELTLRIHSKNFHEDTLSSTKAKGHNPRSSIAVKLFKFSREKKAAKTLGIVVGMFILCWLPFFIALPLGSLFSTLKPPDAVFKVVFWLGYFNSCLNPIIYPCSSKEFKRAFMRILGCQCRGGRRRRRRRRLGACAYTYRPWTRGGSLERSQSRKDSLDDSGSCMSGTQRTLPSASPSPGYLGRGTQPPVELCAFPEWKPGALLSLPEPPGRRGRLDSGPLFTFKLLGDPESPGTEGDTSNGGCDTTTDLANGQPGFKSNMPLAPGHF
T2 sequence (P23944 whole entry): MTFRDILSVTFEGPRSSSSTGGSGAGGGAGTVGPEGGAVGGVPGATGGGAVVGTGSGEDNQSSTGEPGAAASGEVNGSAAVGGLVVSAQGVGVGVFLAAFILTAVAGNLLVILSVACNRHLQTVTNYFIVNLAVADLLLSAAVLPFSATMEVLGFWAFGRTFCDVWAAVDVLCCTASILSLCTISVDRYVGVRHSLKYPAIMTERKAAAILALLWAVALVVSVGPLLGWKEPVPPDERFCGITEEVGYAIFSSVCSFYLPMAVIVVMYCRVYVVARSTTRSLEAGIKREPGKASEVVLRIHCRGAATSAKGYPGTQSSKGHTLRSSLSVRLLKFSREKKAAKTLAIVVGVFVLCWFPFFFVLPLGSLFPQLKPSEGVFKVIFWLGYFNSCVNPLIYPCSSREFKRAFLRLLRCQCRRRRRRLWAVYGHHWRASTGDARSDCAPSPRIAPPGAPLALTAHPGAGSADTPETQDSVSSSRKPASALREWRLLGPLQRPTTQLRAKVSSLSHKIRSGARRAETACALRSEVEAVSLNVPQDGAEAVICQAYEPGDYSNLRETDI
T2 sequence (P43140 whole entry): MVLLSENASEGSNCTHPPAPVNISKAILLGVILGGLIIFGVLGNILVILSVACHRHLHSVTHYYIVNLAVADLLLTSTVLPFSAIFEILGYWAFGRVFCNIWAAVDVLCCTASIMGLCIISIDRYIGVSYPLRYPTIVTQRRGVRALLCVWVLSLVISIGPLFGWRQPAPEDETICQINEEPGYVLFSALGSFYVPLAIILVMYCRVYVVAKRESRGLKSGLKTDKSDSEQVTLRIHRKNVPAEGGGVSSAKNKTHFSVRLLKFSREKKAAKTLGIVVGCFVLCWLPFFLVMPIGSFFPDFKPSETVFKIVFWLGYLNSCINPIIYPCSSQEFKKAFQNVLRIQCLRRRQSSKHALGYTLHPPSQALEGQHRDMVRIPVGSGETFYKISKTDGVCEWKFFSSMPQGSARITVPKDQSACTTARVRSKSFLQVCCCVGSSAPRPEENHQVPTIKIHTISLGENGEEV
Summary of the method: (§2)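 Rat thoracic aortic strips, isometric tension; equilibrated 120 min, primed with 60 mM KCl. Cumulative phenylephrine (0.01-10 μM) curve, wash, 1 h later second cumulative curve with test drug present. pA2 from the concentration-response curves where blockade is competitive (otherwise noncompetitive); single determination.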

[3] = target: T3, Adrenergic receptor alpha-1 (Rattus norvegicus) (UniProt P15823+P23944+P43140); assay: In vivo inhibitory activity in rats against elevation of blood pressure caused by phenylephrine (30 ug/kg, iv) through Alpha-1 adrenergic receptor, after 1 hr oral administration at dose of 10 mg/kg; format: functional, organism-based; set-up: dose 10 mg/kg
Summary of the method: (§3)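 Male SD rats under urethane (1 g/kg ip) and alpha-chloralose (80 mg/kg ip). Blood pressure recorded via carotid catheter and transducer, iv dosing via venous catheter. After oral drug or vehicle, phenylephrine 30 μg/kg iv. The pressor rise was expressed as % inhibition, mean ± SEM.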

[4] = target: T4, Serotonin 2 (5-HT2) receptor (Rattus norvegicus, UniProt P30994+P08909+P14842); assay: (§4) In vitro antagonistic activity against the contraction induced by 5-HT through 5-hydroxytryptamine 2 receptor in rat thoracic aortic strips; format: functional
Summary of the method: as §2, with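 “5-HT (0.1-100” for “phenylephrine (0.01-10”, “cumulative 5-HT” for “cumulative”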

[5] = target: T4, Serotonin 2 (5-HT2) receptor; assay: In vitro antagonistic activity against the contraction induced by 5-HT through 5-HT2 receptor in rat thoracic aortic strips; format: functional
Summary of the method: as §2, with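 “5-HT (0.1-100” for “phenylephrine (0.01-10”, “cumulative 5-HT” for “cumulative”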

[6] = test system: Mus musculus; assay: The inhibition of compound was measured for 5 min in head twitches of mice induced by 5-HTP(100 mg/kg, ip) at the dose of 10 mg/kg; format: functional
Summary of the method: (§5)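 Mice received drug orally 1 h before 5-HTP (100 mg/kg ip). Head twitches were counted for 5 or 8 min, starting 30 min after 5-HTP. Results are % inhibition versus controls (n = 6), with n = 4 per treated dose.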

[7] = test system: Mus musculus; assay: The inhibition of compound was measured for 5 min in head twitches of mice induced by 5-HTP(100 mg/kg, ip) at the dose of 1 mg/kg; format: functional; summary of the method: as §5
[8] = test system: Mus musculus; assay: The inhibition of compound was measured for 5 min in head twitches of mice induced by 5-HTP(100 mg/kg, ip) at the dose of 3 mg/kg; format: functional; summary of the method: as §5
[9] = target: T1, Serotonin 2 (5-HT2) receptor (Rattus norvegicus); assay: In vivo inhibitory activity of 3 mg/kg compound in rats against elevation of BP caused by 5-HT (300 ug/kg, iv) through 5-hydroxytryptamine 2 receptor 1 hr after oral administration; format: functional, organism-based; set-up: dose 3 mg/kg; summary of the method: as §1
[10] = target: T1, Serotonin 2 (5-HT2) receptor (Rattus norvegicus); assay: In vivo inhibitory activity of 3 mg/kg compound in rats against elevation of BP caused by 5-HT (300 ug/kg, iv) through 5-hydroxytryptamine 2 receptor 3h after oral administration; format: functional, organism-based; set-up: dose 3 mg/kg; summary of the method: as §1
[11] = test system: Mus musculus; assay: The inhibition of compound was measured for 8 min in head twitches of mice induced by 5-HTP(100 mg/kg, ip) at the dose of 1 mg/kg; format: functional; summary of the method: as §5
[12] = target: T4, Serotonin 2 (5-HT2) receptor; assay: In vitro antagonistic activity tested against the contraction induced by 5-HT through 5-hydroxytryptamine 2 receptor in rat thoracic aortic strips; format: functional
[13] = target: T1, Serotonin 2 (5-HT2) receptor (Rattus norvegicus); assay: In vivo inhibitory activity of 10 mg/kg compound in rats against elevation of BP caused by 5-HT (300 ug/kg, iv) through 5-hydroxytryptamine 2 receptor 3h after oral administration; format: functional, organism-based; set-up: dose 10 mg/kg; summary of the method: as §1
[14] = test system: Mus musculus; assay: The inhibition of compound was measured for 8 min in head twitches of mice induced by 5-HTP(100 mg/kg, ip) at the dose of 0.1 mg/kg; format: functional; summary of the method: as §5
[15] = test system: Mus musculus; assay: The inhibition of compound was measured for 8 min in head twitches of mice induced by 5-HTP(100 mg/kg, ip) at the dose of 0.3 mg/kg; format: functional; summary of the method: as §5
[16] = target: T3, Adrenergic receptor alpha-1 (Rattus norvegicus); assay: In vivo inhibitory activity in rats against elevation of blood pressure caused by phenylephrine (30 ug/kg, iv) through alpha-1 receptor after 1 hr of oral administration at the dose of 10 mg/kg; format: functional, organism-based; set-up: dose 10 mg/kg; summary of the method: as §3
[17] = target: T1, Serotonin 2 (5-HT2) receptor (Rattus norvegicus); assay: as §4; format: functional; conditions: concentration not given here
Summary of the method: as §2, with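 “5-HT (0.1-100” for “phenylephrine (0.01-10”, “cumulative 5-HT” for “cumulative”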

[18] = target: T3, Adrenergic receptor alpha-1 (Rattus norvegicus); assay: In vitro antagonistic activity against the contraction induced by phenylephrine through Alpha-1 adrenergic receptor in rat thoracic aortic strips; format: functional; conditions: concentration not given here; summary of the method: as §2
[19] = target: T2, Adrenergic receptor alpha-1; assay: In vitro antagonistic activity against the contraction induced by phenylephrine through alpha-1 receptor in rat thoracic aortic strips; format: functional; summary of the method: as §2
[20] = target: T3, Adrenergic receptor alpha-1 (Rattus norvegicus); assay: In vivo inhibitory activity in rats against elevation of blood pressure caused by phenylephrine (30 ug/kg, iv) through alpha-1 receptor after 3h of oral administration at the dose of 10 mg/kg; format: functional, organism-based; set-up: dose 10 mg/kg; summary of the method: as §3
[21] = test system: Serotonin 2 (5-HT2) receptor (Rattus norvegicus); assay: In vivo inhibitory activity in rats against elevation of blood pressure caused by 5-HT (300 ug/kg, iv) through 5-HT2 receptor after 3h of oral administration at the dose of 3 mg/kg
[22] = target: T3, Adrenergic receptor alpha-1 (Rattus norvegicus); assay: In vivo inhibitory activity in rats against elevation of blood pressure caused by phenylephrine (30 ug/kg, iv) through Alpha-1 adrenergic receptor after 1 hr of oral administration at the dose of 10 mg/kg; format: functional, organism-based; set-up: dose 10 mg/kg; summary of the method: as §3
[23] = test system: Mus musculus; assay: The inhibition of compound was measured for 5 min in head twitches of mice induced by 5-HTP(100 mg/kg, ip) at the dose of 30 mg/kg; format: functional; summary of the method: as §5

T1 sequence (P08909 whole entry, looked up): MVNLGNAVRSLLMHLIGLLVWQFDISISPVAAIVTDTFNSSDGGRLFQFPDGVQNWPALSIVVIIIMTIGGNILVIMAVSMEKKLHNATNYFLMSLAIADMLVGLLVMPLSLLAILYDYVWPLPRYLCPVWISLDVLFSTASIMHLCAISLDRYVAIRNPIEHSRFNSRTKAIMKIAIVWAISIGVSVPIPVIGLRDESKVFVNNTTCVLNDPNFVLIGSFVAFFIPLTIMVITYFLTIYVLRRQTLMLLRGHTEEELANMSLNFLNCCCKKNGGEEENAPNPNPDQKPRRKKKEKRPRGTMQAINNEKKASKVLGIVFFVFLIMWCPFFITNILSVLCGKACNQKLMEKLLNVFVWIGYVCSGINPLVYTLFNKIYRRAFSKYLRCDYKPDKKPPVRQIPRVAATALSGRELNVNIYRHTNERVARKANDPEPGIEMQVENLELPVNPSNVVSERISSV
T1 sequence (P14842 whole entry, looked up): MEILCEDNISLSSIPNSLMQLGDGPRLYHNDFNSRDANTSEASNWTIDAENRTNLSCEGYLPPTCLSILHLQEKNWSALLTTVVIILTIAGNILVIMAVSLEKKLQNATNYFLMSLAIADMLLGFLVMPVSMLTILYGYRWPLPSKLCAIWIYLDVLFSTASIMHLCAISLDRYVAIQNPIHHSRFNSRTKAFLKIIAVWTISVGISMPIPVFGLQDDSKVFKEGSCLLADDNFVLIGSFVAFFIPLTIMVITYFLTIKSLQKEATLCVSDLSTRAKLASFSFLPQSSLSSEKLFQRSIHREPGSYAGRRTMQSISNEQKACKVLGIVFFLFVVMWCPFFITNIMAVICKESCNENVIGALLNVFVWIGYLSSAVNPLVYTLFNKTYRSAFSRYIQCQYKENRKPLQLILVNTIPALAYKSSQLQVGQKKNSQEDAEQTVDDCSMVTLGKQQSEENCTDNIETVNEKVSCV
T1 sequence (P30994 whole entry, looked up): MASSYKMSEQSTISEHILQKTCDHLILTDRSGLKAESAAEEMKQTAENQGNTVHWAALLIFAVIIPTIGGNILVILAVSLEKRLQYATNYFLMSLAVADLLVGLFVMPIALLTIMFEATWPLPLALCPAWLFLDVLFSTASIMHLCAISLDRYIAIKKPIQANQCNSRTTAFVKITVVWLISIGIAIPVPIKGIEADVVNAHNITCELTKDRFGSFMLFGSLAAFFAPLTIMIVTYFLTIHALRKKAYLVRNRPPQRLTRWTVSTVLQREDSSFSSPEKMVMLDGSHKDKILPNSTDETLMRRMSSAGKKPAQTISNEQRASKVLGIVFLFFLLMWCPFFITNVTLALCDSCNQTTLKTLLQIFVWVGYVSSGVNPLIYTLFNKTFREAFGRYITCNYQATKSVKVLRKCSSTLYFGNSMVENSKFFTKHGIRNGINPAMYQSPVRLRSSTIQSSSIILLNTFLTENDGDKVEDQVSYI

Structure (SMILES) | inhibition [1] | pA2 [2] | inhibition [3] | inhibition in vivo at 10 mg/kg [6] | inhibition in vivo at 3 mg/kg [8] | inhibition [9] | inhibition [10] | inhibition in vivo at 1 mg/kg [11] | pA2 [12] | inhibition [13] | inhibition in vivo at 0.1 mg/kg [14] | inhibition in vivo at 0.3 mg/kg [15] | inhibition [16] | inhibition [17] | further results
O=C(c1ccc(Cl)cc1)C1CCN(CCn2nc3n(c2=O)CCCC3)CC1 | 83% | 7.2 | 16% | – | – | – | – | – | – | – | – | – | – | – | pA2 [4]: 7.2
O=c1n(CCN2CCC(=C(c3ccc(F)cc3)c3ccc(F)cc3)CC2)nc2ccccn12 | 58% | 6.6 | 6% | – | – | – | – | – | – | – | – | – | – | – | pA2 [5]: 7
Cc1nc2sccn2c(=O)c1CCN1CCC(=C(c2ccc(F)cc2)c2ccc(F)cc2)CC1 [RITANSERIN] | – | 7.5 | 7% | 100% | 95% | – | – | – | – | – | – | – | – | – | inhibition in vivo at 1 mg/kg [7]: 80%
O=C(c1ccc(F)cc1)C1CCN(CCn2c(=O)nc3n(c2=O)CCCC3)CC1 | – | 6.9 | 33% | 80% | 67% | 93% | 83% | 81% | 8.1 | 90% | 49% | 59% | 33% | 93% | –
O=c1n(CCN2CCC(=C(c3ccc(F)cc3)c3ccc(F)cc3)CC2)nc2n1CCCC2 | – | – | – | 55% | 13% | 76% | 78% | – | 8.6 | 87% | – | – | – | 96% | inhibition [18]: 14%; pA2 [19]: 7; inhibition [20]: 4%; inhibition [21]: 11%; inhibition [22]: 14%; inhibition in vivo at 30 mg/kg [23]: 85%
O=C(c1ccc(F)cc1)C1CCN(CCn2c(=O)[nH]c3ccccc3c2=O)CC1 [KETANSERIN] | – | 7.8 | 91% | 100% | 92% | 96% | 84% | 93% | – | 100% | 49% | 88% | 91% | – | –
